ARFGAP1 inh: inhibitors of rat ARFGAP1; Arfgap1-stimulated ARF1 GTP hydrolysis, GDP FP detection; inhibition, % at 16.5 µM; actives 0.26% (n = 360,000); Q62848;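 active means inhibition above a per-plate limit, mean inhibition of low control wells plus 3 SD, cut at about 25% in these data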;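 further: 0% = DMSO wells with enzyme and 100% = wells lacking Arfgap1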
Target sequence (Q62848 1-136 limits assumed): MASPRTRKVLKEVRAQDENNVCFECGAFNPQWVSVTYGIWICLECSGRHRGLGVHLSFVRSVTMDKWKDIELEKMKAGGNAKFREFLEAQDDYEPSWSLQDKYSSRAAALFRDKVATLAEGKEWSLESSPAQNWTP
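Repeats: one replicate per compound; assay system: rat Arfgap1 catalytic domain, aa 1-136; times: enzyme reaction 120 min at 25 °C after 20 min preincubation; detection: FP of antibody-bound GDP Alexa 633 tracer, ex 620/em 688 nm; benchmarks: high control wells lacking Arfgap1, low control full reaction with DMSO; reagent: human ARF1(Δ1-17)-GTP substrate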
Tn7 DDE FP: disrupts Tn7 cyclic peptide binding to fibrin D-Dimer-E complex; actives 0.13% (n = 370,000); FP displacement of FITC-Tn7 peptide from fibrin DD(E); 0% = median of compound wells per plate; inhibition, % at 8.3 µM;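 active means inhibition above the mean of compounds falling within the control limits plus 3 SD of them, cut at about 14% in these data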;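 further: 0% = plate median of compound wells and 100% = 10 µM Aha-Tn7 peptide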
Target sequence (P02675 whole entry, looked up): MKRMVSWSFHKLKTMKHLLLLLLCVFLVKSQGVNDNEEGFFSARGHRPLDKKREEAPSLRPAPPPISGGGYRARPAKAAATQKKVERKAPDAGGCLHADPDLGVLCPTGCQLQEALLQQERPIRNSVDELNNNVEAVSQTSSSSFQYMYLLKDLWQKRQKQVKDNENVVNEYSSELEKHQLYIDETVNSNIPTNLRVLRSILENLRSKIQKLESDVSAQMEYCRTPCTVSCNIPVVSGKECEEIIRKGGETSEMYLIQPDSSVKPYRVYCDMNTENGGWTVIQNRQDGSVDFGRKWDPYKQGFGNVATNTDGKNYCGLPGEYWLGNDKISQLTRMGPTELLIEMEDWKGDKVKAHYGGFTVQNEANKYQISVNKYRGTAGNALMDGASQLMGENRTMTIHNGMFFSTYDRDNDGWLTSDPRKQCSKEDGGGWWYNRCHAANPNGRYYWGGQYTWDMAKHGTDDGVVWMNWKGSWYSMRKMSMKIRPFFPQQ
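Also added: labelled Tn7 tracer, 0.1 µM; Assay system: human fibrin DD(E) protein; Amount: 2 µM fibrin DD(E); Schedule: 10 min compound pre-incubation, 3 h probe incubation at room temperature; Repeats: one replicate per compound; Read-out basis: percent inhibition; Measured by: fluorescence polarization of the labelled Tn7 tracer.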
DDE Tn6 FP inh: inhibitors of Tn6 peptide binding to human fibrin DD(E). actives 0.21% (n = 370,000). AID 720509. Fibrin DD(E) TRITC-Tn6 fluorescence polarization displacement. inhibition, % at 8.3 µM. P02675;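 active means inhibition above a per-campaign cutoff: mean of compounds within control limits plus 3 SD, cut at about 15% in these data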;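 further: 0% = median of all compound wells on the plate and 100% = blocking peptide control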
ASAP1 inh: inhibitors of human ASAP1 ArfGAP activity | ASAP1-stimulated ARF1 GTP hydrolysis, GDP FP detection | inhibition, % at 16.5 µM | actives 0.19% (n = 360,000) | AID 624377; in the data active means inhibition above about 25%;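 further: 0% = vehicle with enzyme and substrate and 100% = no enzyme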
ASAP1 inh confirm: ASAP1 inhibition confirmed; inhibition, % at 16.5 µM; shares compounds with ASAP1 inh; ASAP1-stimulated Arf1 GTPase, GDP fluorescence polarization; actives 37% (n = 620);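 active means mean inhibition over triplicates exceeds the hit threshold derived for the earlier primary screening run, cut at about 25% in these data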
The depositor's hits bear a star; nt = not tested or not shown. The list is not random: actives were taken first. Their share in the collection is about 0.74%.

SMILES | ARFGAP1 inh | Tn7 DDE FP | DDE Tn6 FP inh | ASAP1 inh | ASAP1 inh confirm
Cn1cccc1C(=O)OCC(=O)Nc1sccc1C#N | 1 | -5 | 3 | 4 | nt
CCc1cc(=O)oc2cc(OCC(=O)O)c(Cl)cc12 | 0 | 1 | 4 | -1 | nt
CC(C)CC(=O)Nc1ccc(S(=O)(=O)N2CCCC2)cc1 | -12 | -4 | -3 | 6 | nt
CCc1cc(=O)oc2cc(OC(C)C(=O)O)c(Cl)cc12 (stereo unspecified) | 2 | -2 | 5 | 27* | -6
COc1ccc(C=NNC(=S)NN=Cc2ccc(OC)c(OC)c2)cc1OC | 44* | -4 | -1 | 34* | 59*
N#Cc1ccc(Cn2ccc3ccc(-c4ccc5ccn(C(=O)C6CCCCC6)c5c4)cc32)cc1 | nt | 5 | 1 | nt | nt
N#C[C@@H]1N[C@H](CO)[C@@H]1c1ccccc1 | nt | 0 | 4 | nt | nt
O=C(Nc1ccc(Cl)c(C(F)(F)F)c1)c1ccncc1 | 0 | -1 | -7 | -9 | nt
COc1ccc2ccccc2c1C=NNC(=O)c1cc(-c2ccc(C)cc2)n[nH]1 | nt | -1 | 14 | nt | nt
COC(=O)C1CN(Cc2ccc(Cl)cc2)CCS(=O)(=O)N1Cc1cn(Cc2ccc(Cl)cc2)nn1 (stereo unspecified) | nt | -6 | 0 | nt | nt
Cc1ccc(Cl)c2sc(NC(=O)C3=COCCO3)nc12 | 8 | -12 | -10 | 27* | 14
N#Cc1cccc(NC(=O)CSc2ccc3c4c(cccc24)C(=O)c2ccccc2-3)c1 | 24 | -9 | 0 | 100* | 111*
CC1CCC2(CC1)CCC2NCc1ccc(Br)cc1 (stereo unspecified) | nt | -6 | 2 | nt | nt
Cc1[nH]c2ccccc2c1CC(=O)Nc1ccc(Nc2cccnc2)c(Br)c1 | 21 | -3 | -3 | 27* | 16
CC(C)CC(=O)NC(=S)Nc1ccc(NC(=O)c2cccs2)cc1 | 6 | -2 | -2 | 25* | 4
O=C1C=C(NCc2ccncc2)CC(c2ccccc2)C1 (stereo unspecified) | 17 | 6 | 2 | 4 | nt
CCc1ccc(OCC(=O)N2CCc3ccccc32)cc1 | -16 | -7 | -3 | 26* | 10
COc1ccc(-c2[nH]ncc2/C=N\NC(=O)c2ccc(Br)o2)cc1OC | 19 | 3 | 0 | 25* | 17
COc1ccccc1CNC(=O)NCCCN1CCN(c2ccc(F)cc2)CC1 | nt | -3 | -4 | nt | nt
COc1ccc(C(=O)NC(=S)Nc2ccc3oc(=O)ccc3c2)cc1 | 14 | -3 | -12 | 59* | 78*
c1ccc(OCCn2cnc3ccccc32)cc1 | 7 | -1 | -3 | 8 | nt
Cc1cccc(NC(=O)c2cccc(S(=O)(=O)NCc3ccccc3)c2)n1 | 7 | -5 | 6 | -6 | nt
O=C(Nc1ccc([N+](=O)[O-])cc1)Nc1ccc(OC(F)F)c(Cl)c1 | 14 | -11 | -19 | 27* | 23
COc1ccc(CNC(=O)COC(=O)c2ccc(OCc3c(C)noc3C)cc2)cc1OC | 1 | 2 | 6 | -9 | nt
CC1=C(SCc2ccccc2)C(=O)c2ccccc2C1=O | 9 | -6 | 2 | 32* | 11
SMILES | ARFGAP1 inh | Tn7 DDE FP | DDE Tn6 FP inh | ASAP1 inh | ASAP1 inh confirm
O=C(Nc1cccc(Cl)c1)N1CCOCC1 | 1 | 2 | 0 | 4 | nt
O=C(Nc1ccc(OC(F)F)c(Cl)c1)Nc1ccc2c(c1)OCO2 | -2 | 8 | 1 | -3 | nt
C/C(=N\N=C(/N)SC1CC(=O)N(c2ccccc2)C1=O)c1cccs1 (stereo unspecified) | 3 | 2 | -9 | -8 | nt
COc1ccc(S(=O)(=O)NCC2CCCN(C(=O)C3CCCC3)C2)cc1 (stereo unspecified) | 8 | 3 | 2 | 7 | nt
Cc1cc(N=Cc2c(O)n(-c3ccc4c(c3)OCO4)c(=O)c3ccccc23)ccn1 | -8 | -1 | 1 | 39* | 50*
Cc1ccc(-c2cc(-c3ccccc3Cl)[nH]n2)c(O)c1 | 17 | -2 | -13 | 19 | nt
Cc1ccc(C(=O)O/N=C/c2c(C)nn(C)c2Cl)cc1 | 4 | -8 | 6 | 27* | 0
Cn1cc(SCC(=O)NC2CCCCC2)c2ccccc21 | 16 | -13 | 3 | 27* | 13
Cn1cccc1Cc1nnc(SCC(=O)N2CCOCC2)n1-c1ccc(F)cc1 | 9 | -10 | 4 | 25* | 1
C=CCN(CC=C)CCOc1cc(C)ccc1[N+](=O)[O-] | -8 | 3 | -1 | 25* | 0
O=C1CCC[C@H]2C[C@H](NCc3cccs3)CC[C@]23CCCN13 | nt | 2 | 3 | nt | nt
NC(=O)COC(=O)CC(NC(N)=O)c1ccc(Cl)cc1 (stereo unspecified) | 1 | -10 | -3 | 26* | 0
Cc1cc(Nc2cc(Cl)nc(Sc3ccc(NC(=O)C4CC4)cc3)n2)n[nH]1 | 18 | -5 | -6 | 30* | 22
CNNC(=S)Nc1cccc(C(F)(F)F)c1 | -1 | -6 | -2 | -13 | nt
COc1cc(NC(=O)Cc2ccccc2)ccc1NC(=O)Cc1ccccc1 | 8 | -5 | 3 | 30* | 3
Cc1cnn(-c2ccccc2)c1NC(=O)COCc1ccccc1 | nt | 4 | -4 | nt | nt
CCOC(=O)C1CCN(c2nc(N)c3c(N)nc(SCC(=O)O)cc3c2C#N)CC1 | 38* | 3 | -2 | 41* | 25*
COCCCNC(=O)C[C@H]1C[C@@]2(C(=O)OC)C(=C[C@H](C(C)C)O[C@@H]2C2CC2)N(Cc2ccc(Cl)cc2Cl)C1=O | nt | -4 | 5 | nt | nt
Cc1cc2cc(CNC(=O)Cc3ccc([N+](=O)[O-])cc3)ccc2[nH]1 | 10 | 0 | -1 | -1 | nt
Cc1ccc(Nc2cc(C)c3c(O)cccc3n2)cc1C | 9 | 0 | -11 | 30* | 18
COc1cc2c3nnc(-c4ccc(F)cc4)c-3cn(Cc3cccc(C)c3)c2cc1OC | -6 | 3 | -3 | 123* | 181*

Compound activity from PubChem BioAssay.
